Compound activity deposited in PubChem BioAssay by several laboratories.
Calb FLC: C. albicans growth modulation with fluconazole. AID 1979. C. albicans CaCi-2 (fluconazole-resistant clinical isolate) + fluconazole, Alamar Blue growth, 48 h. growth inhibition, % (test concentration not listed). 0.57% of 300,000 active;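 active means growth inhibition above about 58% in most replicates, limit read from the data, passing the limit was not always enough; inconclusive means exactly half the replicates above a set limit; inactive means most replicates below a set limit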;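 further: all wells also contain fluconazole at 8 µg/ml as a sub-toxic cotreatment; 0% = median of DMSO wells and 100% = median of geldanamycin control wells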
SKKanGAS inh: inhibitors of SKKanGAS S. pyogenes growth in kanamycin (SK-promoter or general growth effect); AID 1662; inhibition, % at 7.5 µM; 1.3% of 300,000 active; BacTiter-Glo, 6 h;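 active means mean replicate score, as percent of positive control median, at least 50; inconclusive means mean below 50 but one replicate at or above 50; inactive means mean and every replicate below 50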;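 further: strain carries kanamycin resistance gene driven by streptokinase promoter and grows in 40 µg/ml kanamycin; loss of luminescence reflects streptokinase promoter inhibition or plain growth inhibition; 0% = median of DMSO wells and 100% = positive control at its reference dose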
Beta apoptosis: beta cell apoptosis inhibition; 0.8% of 300,000 active; INS-1E cytokine-induced death, ATP luminescence, 48 h; percent of positive-control rescue, neutral wells zero; AID 435005; protection from apoptosis, % (concentration not given with the values);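 active means Every replicate reaches about 75%, or at least half do and their mean reaches it too, limit read from the data; inconclusive means At least half of replicates reach the limit but their mean does not; inactive means Under half of replicates reach the limit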;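 further: 0% = cytokine-treated negative control wells and 100% = positive control rescue; higher means more ATP so stronger rescue from cytokine killing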
T cruzi inh: blocks replication of Trypanosoma cruzi; T. cruzi beta-gal in NIH3T3, luminescence, 90 h; 1.4% of 300,000 active; inhibition, % (test concentration not listed);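 active means mean inhibition across valid replicates above about 55%, limit read from the data; inconclusive means mean below that limit but half or more replicates reach it; inactive means mean below it, under half of replicates reach it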;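 further: signal also drops with host cell toxicity which is not excluded here; 0% = plate median of DMSO wells and 100% = zero luminescence signal; higher percent means less beta-gal luminescence so fewer parasites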
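System: mouse NIH/3T3 fibroblasts infected with β-gal-expressing T. cruzi Tulahuen C4 / Input: NIH/3T3 cells, 5,000 per well / Buffer or medium: Low-serum DMEM with 2% FBS / Probe or stimulus: 5000 reporter trypomastigotes per well / Schedule: ≥90 h infection period, 3 h prior cell attachment / Measured by: GalScreen luminescence, 60 min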
CSC inhib: blocks cancer stem cells | inhibition, % at 7.5 µM | AID 2717 | 1.1% of 300,000 active | cancer stem cell-like cells viability, luminescence; in the data active means inhibition above about 75%; inconclusive means no clear call, values can overlap the other calls; tested in HMLE shEcad cells
Mdm2 MdmX PPI: disrupts the human Mdm2-MdmX interaction. O15151+Q00987. SaOS-2 split-luciferase Mdm2/MdmX complementation, luminescence. inhibition, % at 8 µM. 3% of 330,000 active;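 active means inhibition of at least 50% at 8 µM in the primary screen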
Mdm2 MdmX conf: confirmation of human Mdm2/MdmX interaction inhibitors; shares compounds with Mdm2 MdmX PPI; Mdm2-MdmX binding, luminescent assay; inhibition, % at 8 µM; 55% of 10,000 active; AID 489028; in the data active means inhibition above about 40%
Full FLuc ctr: full-length luciferase inhibition in Mdm2/MdmX counter-screen. shares compounds with Mdm2 MdmX PPI. SaOS-2 full-length luciferase counterscreen, luminescence. inhibition, % at 8 µM. 77% of 6,200 active;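 active means mean inhibition at 8 µM reaching about 37%, which flags the compound as non-specific, limit read from the data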;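 further: p53-null SaOS-2 cells with luciferase driven by a doxycycline-inducible promoter; compound on cells about two nights before reading with doxycycline added after day one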
The depositor's hits bear a star; ? = inconclusive; . = no result shown. In the library only some 5.7% were active in any assay of this set; here they are far more common.

SMILES	Calb FLC	SKKanGAS inh	Beta apoptosis	T cruzi inh	CSC inhib	Mdm2 MdmX PPI	Mdm2 MdmX conf	others
Cc1ccc(-c2csc3ncnc(N4CCN(Cc5ccccc5)CC4)c23)cc1	8.4	-2.3	-1.6	4.3	-18.4	3.7	.
COc1cccc(CNC(=O)CCC2CCCN(C(=O)c3ccccc3N(C)C)C2)c1 (stereo not drawn)	-5.1	-6.3	1.1	3.7	-8.1	-8.5	.
O=[N+]([O-])c1ccc(S(=O)(=O)N2CCC3(CC2)OCCN3S(=O)(=O)c2cccs2)cc1	-1.7	8.0	-1.5	54.1	-4.3	28.8	.
CN(C)c1ccc(CN(C(=O)c2ccccc2Br)C2CCS(=O)(=O)C2)cc1 (stereo not drawn)	-11.5	10.8	-2.4	-22.6	-5.4	6.6	.
Cc1cc2cc(CN(CC3CCCO3)C(=S)Nc3ccccc3)c(=O)[nH]c2cc1C (stereo not drawn)	9.1	11.0	8.8	-8.1	2.7	66.7*	56.5*	Full FLuc ctr=59.2*
CCCC(=O)NC(NC(=S)Nc1ccc(N=Nc2ccccc2)cc1)C(Cl)(Cl)Cl (stereo not drawn)	-23.6	10.2	109.0*	41.7	119.1*	86.2*	89.1*	Full FLuc ctr=32.4
N#Cc1c(NC(=O)CSc2ncnc3c2cnn3-c2ccccc2Cl)sc2c1CCCC2	10.3	15.6	10.6	-0.9	37.5	24.7	.
C[C@]12C(=O)N(c3ccc(C(F)(F)F)cc3)C(=O)N1[C@H]1c3ccccc3OC[C@@H]1[C@H]2c1ccccc1	.	.	1.4	.	7.7	57.3*	8.3
COc1ccccc1NC(=O)c1cc2c(CO)cnc(C)c2oc1=Nc1cccc(C(N)=O)c1	2.7	15.0	68.4	-1.3	11.8	78.8*	40.8*	Full FLuc ctr=90.5*
COc1ccc(OC)c(Nc2nc(NCCC(C)C)nc(N)c2[N+](=O)[O-])c1	-4.7	24.6	.	18.3	51.6	41.9	.
Cc1ccc(S(=O)(=O)N2C[C@@H]3[C@H]4CC[C@H](C4)[C@@H]3[C@@H](C)[C@H]2c2ccco2)cc1	.	.	.	.	.	23.3	.
COc1nn(-c2ccccc2)c(=O)c(Cl)c1Cl	41.1	-6.8	-8.2	53.5	0.8	100.3*	61.8*	Full FLuc ctr=18.1
COc1cc2c(cc1OC)C(c1cccc(Br)c1)CC(=O)N2 (stereo not drawn)	-1.9	-2.1	-7.0	-4.0	-16.1	20.3	.
COc1ccc(-c2nc3cnccn3c2Nc2ccc3c(c2)OCO3)cc1	9.3	-2.3	1.8	14.8	-9.9	53.4*	6.5
O=C(NC1CCCCC1)c1n[nH]c2c1CCCCC2	.	.	4.9	.	.	71.3*	68.8*	Full FLuc ctr=65.1*
CCCn1c(N)c(N(CCOC)C(=O)CSc2ccccc2)c(=O)[nH]c1=O	.	.	-5.7	.	0.9	-6.4	.
COc1ccc2c(c1)c(/C=N/Nc1nc3ccccc3[nH]1)c(C)n2C	-19.7	71.2*	117.2*	50.4	45.3	92.8*	37.3	Full FLuc ctr=67.9*
CC1(C)N=C(SCC(=O)Nc2ccc(Cl)cc2)C(c2ccc(Cl)cc2)=N1	-1.5	0.4	-17.4	42.0	38.7	55.9*	12.8
COc1ccc(-n2ncc3c(N4CCN(c5cc(C)ccc5C)CC4)ncnc32)cc1	8.2	-7.0	6.2	23.6	8.9	2.9	.
Cc1csc(NC(=O)CN2C(=O)COc3ccc(Cl)cc32)n1	-7.2	1.2	.	3.3	6.5	-15.7	.
COc1ccc(CNC(=O)C[C@H]2C[C@H](C(=O)N3CCOCC3)[C@@]3(CCC4CCCC4)c4[nH]c5cc(-c6ccco6)ccc5c4CCN3C2=O)cc1OC	.	.	.	.	.	53.1*	5.2
COc1ccc(NC(=O)CNc2ccccc2N2CCCC2=O)cc1S(=O)(=O)N1CCOCC1	.	.	-4.9	.	.	13.0	.
COc1ccccc1CC(=O)Nc1ccc(S(=O)(=O)N2CCOCC2)cc1	4.2	3.3	-1.8	-14.2	-1.9	-5.8	.
Clc1ccc(Cn2ncc3c(N4CCCCC4)ncnc32)c(Cl)c1	-3.1	4.6	9.6	16.2	-3.7	29.2	.
CCN1CCN(Cc2ccc(NC(=O)c3cc(NC(=O)c4cncc(-c5ccc(C#N)cc5)c4)cc(OC)c3)cc2C(F)(F)F)CC1	1.4	16.6	86.7*	50.0	31.3	99.8*	19.7
O=C(CCc1nnc(Cc2ccc(-c3ccccc3)cc2)o1)NCCc1cccnc1	16.4	-2.6	-5.6	7.7	-8.4	19.0	.
Cc1ccccc1NC(=S)NCCC(c1ccccc1)c1ccccc1	4.4	41.6	5.0	10.8	18.6	30.2	.
CC[C@]12c3[nH]c4ccc(OC)cc4c3CCN1C(=O)C(CC(=O)NCC13CC4CC(CC(C4)C1)C3)C[C@@H]2C(=O)N1CCN(C(=O)C2CC2)CC1 (stereo partly drawn)	.	.	.	.	.	44.8	.
